# The list is not random: actives were taken first. Their share in the collection is about 2.4%.
# GSIS activator: GLuc luminescence reporter in INS-1E cells, primary screen for activators of glucose-dependent secretion of insulin; actives 0.61% (n = 370,000); activation, % at 16.6 µM; INS-1E GLuc reporter insulin secretion, 2-3 h; AID 743287;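 active = lowest replicate activation of at least 40%, so every replicate reaches that level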;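 note: 0% = median of neutral control wells and 100% = median of IBMX positive control wells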
# Rtt109 Vps75: blocks Candida albicans Rtt109/Vps75 acetyltransferase activity | Q5AAJ8 | purified Rtt109/Vps75, ThioGlo CoA-SH fluorescence, 4 h | inhibition, % at 34.9 µM | actives 0.16% (n = 330,000) | AID 540336;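 active = inhibition of at least 50% in every replicate; inconclusive = best replicate reaches 50% inhibition but some replicates fall short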
# miR-122 sensor: inhibitors of miR-122 in Huh7 cells; Huh7 miR-122 Renilla luciferase sensor, 48 h; neutral wells = 0, positive control = 100; activation (reporter increase), % at 12.5 µM; actives 0.3% (n = 340,000); AID 602342;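 active = mean replicate activation score at least 90 and every replicate individually at or above 90; inconclusive = only one of the two criteria met; inactive = neither criterion met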;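 note: higher luciferase means less miR-122 activity so hits act as miR-122 inhibitors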
# dFosB act: enhances mouse delta FosB homodimer DNA binding; P13346; actives 0.99% (n = 340,000); activation, % at 25 µM; purified delta FosB, TAMRA-CDK5 oligo fluorescence polarization; percent of positive-control signal above neutral wells; AID 493131;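 active = mean activation above about 17%, with every replicate also reaching it, limit read from the data, passing the limit was not always enough; inconclusive = only one of the two conditions met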
# Target sequence (P13346 whole entry, looked up): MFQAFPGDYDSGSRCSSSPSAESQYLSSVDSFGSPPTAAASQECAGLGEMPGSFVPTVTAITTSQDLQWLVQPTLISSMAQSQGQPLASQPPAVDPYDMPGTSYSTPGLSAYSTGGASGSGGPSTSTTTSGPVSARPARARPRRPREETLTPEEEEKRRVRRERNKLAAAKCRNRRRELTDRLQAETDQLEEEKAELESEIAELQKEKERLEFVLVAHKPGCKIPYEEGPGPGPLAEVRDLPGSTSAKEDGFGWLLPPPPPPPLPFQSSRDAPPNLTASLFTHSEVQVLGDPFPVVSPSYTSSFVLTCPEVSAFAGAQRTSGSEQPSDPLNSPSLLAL
# Cneo AK release: causes C. neoformans cell lysis; adenylate kinase release luminescence, 4 h; normalised: neutral wells 0, clomiphene wells 100; lysis activity, % at 15 µM; actives 0.2% (n = 360,000); AID 651654;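 active = mean lysis activity across replicates of at least 80%, whatever share of replicates individually reach that level; inactive = mean lysis activity below 80%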
#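 Signal: Adenylate kinase release luminescence | Assay system: Log-phase Cryptococcus neoformans yeast cells | Input: Cells at 5 × 10^6 per mL | Buffer or medium: Fresh YPD growth medium | Compound: Single dose | Schedule: Static 4 h at 37 °C with compound, 1 h detection | Controls: Clomiphene | Read-out: Luminescence rise reflecting yeast cell lysis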
# HIV Env fusion: HIV envelope-mediated fusion inhibition; HeLa-JRFL Env/CEM21 cell fusion, luciferase; inhibition, % at 12.3 µM; actives 1.1% (n = 360,000);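 active = mean replicate inhibition score of at least 50 and every replicate individually at or above 50; inconclusive = only one of the two criteria met; inactive = mean below 50 and not all replicates reaching 50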;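 note: 0% = plate neutral controls and 100% = maraviroc near 300 nM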
# * marks the source's active call; other numbers are inactive results; i = inactive; ? = inconclusive; . = no result shown; [ ] = another dose, or the depositor's remark.
SMILES,GSIS activator,Rtt109 Vps75,miR-122 sensor,dFosB act,Cneo AK release,HIV Env fusion
C=CCN=C1NC(c2ccc(Cl)cc2)C(C(=O)OC)=C(C)N1C (stereo not given),7,.,.,.,.,55*
CCOc1ccc2c(c1)-c1c(ssc1=S)C(C)(C)N2C(=O)c1ccco1,-5,-22,26,-4,5,71*
C[C@@H]1CN([C@@H](C)CO)C(=O)c2cc(-c3cccnc3)cnc2O[C@H]1CN(C)C(=O)C1CC1,6,.,-1[16.7 µM],.,-5,-2[16.7 µM]
CCC(=O)OCCNc1cc(Sc2nccn2C)c2nonc2c1[N+](=O)[O-],111*,28,.,-13,.,-184
CN(C)CCCNC(=O)[C@H]1[C@H](CO)[C@H]2Cn3c(cccc3=O)[C@@H]1N2CC1CC1,3,.,.,.,1,-2[16.7 µM]
C[C@H]1CN([C@@H](C)CO)S(=O)(=O)c2ccc(C3=CCCC3)cc2O[C@@H]1CN(C)C(=O)c1ccccn1,9,.,12[16.7 µM],.,1,0[16.7 µM]
O=C(CSc1ccc(-c2ccco2)nn1)NC1CCCCC1,1,-1,.,0,.,-12
Cc1ccc2nc(-c3ccc(NC(=O)COC(=O)c4ccco4)cc3)sc2c1,91*,-6,.,2,.,-126
COCCN1Cc2cccc(C(=O)NCc3ccccc3OC)c2C1=O,55*,10,18,-6,0,.
FC(F)(F)c1cccc(NC(=S)NCCc2ccccn2)c1,.,1,249*,8,-1,-12
CCN(CC)CCCNc1nc2ccccc2c2[nH]c3ccc(OC)cc3c12,-14,-6,.,78*,.,-191
Cc1ccc(S(=O)(=O)Nc2ccc3c(c2)C(=O)N([C@@H](C)CO)C[C@H](C)[C@@H](CN(C)Cc2ccc(C(F)(F)F)cc2)OCCCC[C@@H](C)O3)cc1,-20,.,-15[16.7 µM],.,7,-50[16.7 µM]
COc1ccc(C(=O)Nc2cccnc2Cl)cc1OC,47*,-1,5,-7,0,-13
CC(C)CNC(=O)c1ccccc1SCC(=O)NC12CC3CC(CC(C3)C1)C2,-10,20,.,-9,.,64*
Cc1ccccc1-n1c(=O)c2ccccc2n2cnnc12,.,.,-19,-3,-1,83*
O=C(NC(NC(=S)Nc1c(Cl)cccc1Cl)C(Cl)(Cl)Cl)c1cccc([N+](=O)[O-])c1 (stereo not given),-4,2,174*,6,7,-36
CCN1CCN(CCCNC(=O)c2ccc3c(c2)NC(=O)/C(=C\c2cccc(C)c2)S3)CC1,7,-27,3,2,1,12
COc1ccc(C(=O)Nc2ccc(S(=O)(=O)NCc3ccco3)cc2)cc1OC,.,2,176*,-5,-1,-58
C[C@@H]1CN([C@@H](C)CO)C(=O)c2cc(-c3cccnc3)cnc2O[C@@H]1CN(C)Cc1ccccc1,5,.,-2[16.7 µM],.,.,-13[16.7 µM]
O=S(=O)(c1ccc(Cl)cc1)c1cc(O)ccc1O,-3,-2,.,4,0,-17
COc1cc(/C=N/NC(=O)c2cc3ccccc3cc2O)ccc1OCCN1CCCCC1,.,10,-5,79*,.,6
C[C@@H]1CN([C@@H](C)CO)C(=O)c2cccc(NC(=O)Nc3ccc(C(F)(F)F)cc3)c2O[C@H]1CN(C)Cc1ccc(C(F)(F)F)cc1,-3,.,13[16.7 µM],.,-1,76*[16.7 µM]
O=[N+]([O-])c1ccccc1S(=O)(=O)Nc1ccc(-c2ccc3nncn3n2)cc1,49*,-9,.,-3,.,5
CCOC(=O)c1c(C)oc2c1c(C=NCCO)c(O)c1ccccc12,-5,53*,.,-11,.,35
O=C(C[C@@H]1C[C@@H]2c3cc(NS(=O)(=O)c4ccc(F)cc4)ccc3O[C@@H]2[C@H](CO)O1)NCc1ccc(-c2ccccc2)cc1,-15,.,26[16.7 µM],.,-2,10[16.7 µM]
SMILES,GSIS activator,Rtt109 Vps75,miR-122 sensor,dFosB act,Cneo AK release,HIV Env fusion
Cc1ccc(-c2nc3c(=O)n(-c4ccccc4)c4c(c(=O)n(C)c(=O)n4C)c3o2)cc1,3,19,-4,-8,-2,-12
C/C=C/c1ccc([C@@H]2[C@@H](C#N)N(S(=O)(=O)c3cccc(F)c3)[C@@H]2CO)cc1,1,.,.,.,109*,.
Clc1ccc(-c2noc(CSc3nnc(-c4ccncc4)n3-c3ccccc3)n2)cc1,-9,8,14,-14,15,94*
Cc1ccc(C(C)C)c(OCC(=O)Nc2sc3c(c2C#N)CC(C)(C)NC3(C)C)c1,.,-3,-3,1,1,.
O=C(N[C@@H]1CC[C@@H](CCNC(=O)C2CC2)O[C@H]1CO)c1ccncc1,3,.,.,.,1,-11[16.7 µM]
O=C(Cc1ccncc1)Nc1ccc2c(c1)[C@H]1C[C@@H](CC(=O)N3CCCCC3)O[C@H](CO)[C@H]1O2,-13,.,.,.,.,.
CC(C)CCN1CC(O)=C(c2nc(-c3ccc(Cl)cc3)cs2)C1=N,78*,-6,0,0,-2,.
CC1CCN(Cc2c(C(=O)N/N=C/c3ccccc3O)nnn2-c2nonc2N)CC1,-12,-5,5,21*,4,63*
COCCNC(=O)C[C@@H]1C[C@@H]2c3cc(NC(=O)C4CCOCC4)ccc3O[C@@H]2[C@@H](CO)O1,24,.,32[16.7 µM],.,98*,14[16.7 µM]
Cc1ccccc1S(=O)(=O)N(C)C[C@H]1OCc2ccccc2-c2c(n(C)c3ccccc23)C(=O)N([C@H](C)CO)C[C@@H]1C,-15,.,.,.,1,.
OCCNc1nc2ccccc2nc1NCCO,.,7,-1,-7,3,2
O=C(Nc1cccc(Cl)c1)N1CCN(Cc2ccccc2)CC1,-21,-8,.,9,-1,-59
CC(Nc1nc(-c2ccc(F)cc2)cs1)c1nc2cc(Cl)c(N3CCCCC3)cc2n1CCOCCO (stereo not given),-5,2,-13,-1,0,-22
CC=Cc1ccc2n(c1=O)C[C@@H]1[C@@H](CO)[C@H](C(=O)N3CCc4ccccc4C3)N(C(=O)C3CC3)[C@H]21 (mixture of isomers),-6,.,.,.,97*,-3[16.7 µM]
COc1ccc(-c2cc3ccccc3oc2=O)cc1NC(=S)NC(=O)c1ccc2c(c1)OCCO2,94*,-1,-6,7,0,-218
CO[C@@H]1CN(C)C(=O)c2ccc(NC(=O)c3ccc(F)cc3)cc2OC[C@H](C)N(C(=O)CN(C)C)C[C@H]1C,9,.,.,.,.,-9[16.7 µM]
CCc1n[nH]c(=S)n1/N=C/C(C)=C\c1ccccc1,8,1,.,-15,5,56*
COc1cccc(NC(=O)C[C@@H]2CC[C@H]3[C@@H](COc4ccc(NC(=O)C5CCCC5)cc4C(=O)N3C)O2)c1,-3,.,.,.,.,.
FC(F)(F)c1ccc(C2Nc3cccc4cccc(c34)N2)cc1,-6,11,8,-2,.,0
Cc1ccc(-c2noc(CSc3nnc(-c4ccncc4)n3-c3ccc(C)cc3)n2)cc1,-25,1,5,-20,.,48
COc1ccc(S(=O)(=O)Nc2ccc3c(c2)CC(=O)N([C@H](C)CO)C[C@H](C)[C@H](CN(C)S(=O)(=O)c2cccs2)O3)cc1,-12,.,14[16.7 µM],.,4,62*[16.7 µM]

# Bioassay records from PubChem BioAssay.
